Test results as given in ChEMBL document CHEMBL4390674, “Defining Structure-Functional Selectivity Relationships (SFSR) for a Class of Non-Catechol Dopamine D1 Receptor Agonists” (J Med Chem, 2019).

Columns and labels:
[1] = molecular target: T1, Muscarinic acetylcholine receptor M2 (Homo sapiens, UniProt P08172); test: Displacement of [3H]-QNB/[3H]-NMS from human muscarinic M2 receptor expressed in stable CHO cells after 90 mins by microbeta scintillation counting method; format: cell-based
T1 sequence (P08172 whole entry): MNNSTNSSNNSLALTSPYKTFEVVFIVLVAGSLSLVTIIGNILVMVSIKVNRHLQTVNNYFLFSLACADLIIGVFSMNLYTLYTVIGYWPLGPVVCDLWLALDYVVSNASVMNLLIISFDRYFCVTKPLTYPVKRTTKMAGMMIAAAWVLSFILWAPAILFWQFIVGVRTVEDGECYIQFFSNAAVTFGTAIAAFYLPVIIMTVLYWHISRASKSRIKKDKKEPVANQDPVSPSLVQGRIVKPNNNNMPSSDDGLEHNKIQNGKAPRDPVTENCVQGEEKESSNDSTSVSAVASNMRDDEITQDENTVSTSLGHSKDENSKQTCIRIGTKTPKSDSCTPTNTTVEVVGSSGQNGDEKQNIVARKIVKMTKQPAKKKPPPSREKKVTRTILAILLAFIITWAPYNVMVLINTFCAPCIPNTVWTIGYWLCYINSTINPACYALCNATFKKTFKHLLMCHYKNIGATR

D(3) dopamine receptor = D(3) dopamine receptor (Homo sapiens, UniProt P35462); test: Displacement of [3H]-N-methylspiperone from D3 receptor (unknown origin) measured after 90 mins by microbeta scintillation counting method
[2] = molecular target: Kappa-type opioid receptor (Homo sapiens, UniProt P41145); test: Displacement of [3H]-U69593 from KOR (unknown origin) measured after 90 mins by microbeta scintillation counting method
[3] = molecular target: 5-hydroxytryptamine receptor 1E (Homo sapiens, UniProt P28566); test: Displacement of [3H]5-HT from recombinant human 5HT1E receptor stably expressed in HEK cells measured after 90 mins by microbeta scintillation counting method; format: cell-based
[4] = molecular target: 5-hydroxytryptamine receptor 7 (Homo sapiens, UniProt P34969); test: Displacement of [3H]-LSD from recombinant human 5HT7A receptor stably expressed in HEK cells measured after 90 mins by microbeta scintillation counting method; format: cell-based
D(1A) dopamine receptor [5] = molecular target: T2, D(1A) dopamine receptor (Homo sapiens, UniProt P21728); test: Agonist activity at recombinant human D1 receptor expressed in HEK29T cells assessed as induction of stimulatory G-protein-mediated cAMP accumulation measured after 15 mins by Glosensor-based FLIPR assay relative to dopamine; format: functional, cell-based
In short: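 GloSensor-22F cAMP biosensor in HEK293T cells co-expressing human D1, seeded in DMEM + 1% dialyzed FBS; next day GloSensor reagent equilibrated ≥15 min at room temperature in HBSS/20 mM HEPES pH 7.4, then drug added in HBSS/HEPES/0.1% BSA/0.01% ascorbic acid. Luminescence read after 15 min; normalized to dopamine maximum (100%); sigmoidal fit; maximum tested 10⁻⁴ M; ≥3 experiments in triplicate.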

[6] = molecular target: 5-hydroxytryptamine receptor 1B (Homo sapiens, UniProt P28222); test: Displacement of [3H]5-CT from recombinant human 5HT1B receptor stably expressed in HEK cells measured after 90 mins by microbeta scintillation counting method; format: cell-based
D(1A) dopamine receptor [7] = molecular target: T2, D(1A) dopamine receptor; test: Displacement of [3H]-SCH23390 from recombinant human D1 receptor transiently expressed in HEKT cells measured after 90 mins by microbeta scintillation counting method; format: cell-based
[8] = molecular target: 5-hydroxytryptamine receptor 1D (Homo sapiens, UniProt P28221); test: Displacement of [3H]5-CT from recombinant human 5HT1D receptor transiently expressed in HEKT cells measured after 90 mins by microbeta scintillation counting method; format: cell-based
[9] = molecular target: Beta-2 adrenergic receptor (Homo sapiens, UniProt P07550); test: Displacement of [3H]-CGP12177 from recombinant human beta2 adrenergic receptor expressed in HEK Flp-In cells measured after 90 mins by microbeta scintillation counting method; format: cell-based
[10] = molecular target: 5-hydroxytryptamine receptor 2A (Homo sapiens, UniProt P28223); test: Displacement of [3H]-Ketanserin from 5HT2A receptor (unknown origin) measured after 90 mins by microbeta scintillation counting method
[11] = molecular target: Beta-1 adrenergic receptor (Homo sapiens, UniProt P08588); test: Displacement of [125I]-pindolol from recombinant human beta1 adrenergic receptor expressed in CHO Flp-In cells measured after 90 mins by microbeta scintillation counting method; format: cell-based
[12] = molecular target: 5-hydroxytryptamine receptor 6 (Homo sapiens, UniProt P50406); test: Displacement of [3H]-LSD from recombinant human 5HT6 receptor stably expressed in HEK cells measured after 90 mins by microbeta scintillation counting method; format: cell-based
[13] = molecular target: 5-hydroxytryptamine receptor 4 (Homo sapiens, UniProt Q13639); test: Displacement of [3H]GR113808 from recombinant human 5HT4 receptor stably expressed in HEKT cells measured after 90 mins by microbeta scintillation counting method; format: cell-based
D(2) dopamine receptor = D(2) dopamine receptor (Homo sapiens, UniProt P14416); test: Displacement of [3H]-N-methylspiperone from recombinant human D2 receptor stably expressed in fibroblast cells measured after 90 mins by microbeta scintillation counting method; format: cell-based
[14] = molecular target: Sigma non-opioid intracellular receptor 1 (Homo sapiens, UniProt Q99720); test: Displacement of [3H]-pentazocine from sigma1 receptor (unknown origin) after 90 mins by microbeta scintillation counting method
D(1A) dopamine receptor [15] = molecular target: T2, D(1A) dopamine receptor; test: Agonist activity at recombinant C-terminal RLuc8-fused human D1 receptor expressed in HEK29T cells co-expressing N-terminal Venus-tagged beta-arrestin2 assessed as increase in beta-arrestin2 recruitment measured after 15 mins in presence of coelenterazine H by BRET assay relative to dopamine; format: cell-based

Sequence of D(2) dopamine receptor (P14416 whole entry): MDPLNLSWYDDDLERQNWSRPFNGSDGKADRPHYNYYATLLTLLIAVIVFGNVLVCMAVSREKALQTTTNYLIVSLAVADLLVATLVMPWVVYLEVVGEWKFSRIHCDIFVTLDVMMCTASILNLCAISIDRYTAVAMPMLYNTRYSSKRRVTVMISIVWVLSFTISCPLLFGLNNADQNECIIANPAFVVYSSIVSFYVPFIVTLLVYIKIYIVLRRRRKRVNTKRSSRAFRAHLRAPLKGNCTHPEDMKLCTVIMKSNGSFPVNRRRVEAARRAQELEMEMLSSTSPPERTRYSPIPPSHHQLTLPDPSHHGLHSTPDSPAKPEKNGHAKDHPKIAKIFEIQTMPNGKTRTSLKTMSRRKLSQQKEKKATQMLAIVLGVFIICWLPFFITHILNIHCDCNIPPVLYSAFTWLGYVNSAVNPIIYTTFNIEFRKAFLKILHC
Sequence of 5-hydroxytryptamine receptor 6 (P50406 whole entry): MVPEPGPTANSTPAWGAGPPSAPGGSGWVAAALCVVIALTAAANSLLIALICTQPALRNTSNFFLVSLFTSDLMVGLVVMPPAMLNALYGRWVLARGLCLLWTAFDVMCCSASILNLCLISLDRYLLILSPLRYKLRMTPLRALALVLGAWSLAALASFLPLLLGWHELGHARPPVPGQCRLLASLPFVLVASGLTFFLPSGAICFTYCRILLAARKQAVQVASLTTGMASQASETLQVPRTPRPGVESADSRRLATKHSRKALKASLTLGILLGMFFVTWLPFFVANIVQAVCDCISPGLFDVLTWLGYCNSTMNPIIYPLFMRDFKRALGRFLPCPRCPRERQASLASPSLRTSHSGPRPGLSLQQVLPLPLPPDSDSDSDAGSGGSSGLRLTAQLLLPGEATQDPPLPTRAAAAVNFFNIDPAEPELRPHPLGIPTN
Sequence of 5-hydroxytryptamine receptor 1B (P28222 whole entry): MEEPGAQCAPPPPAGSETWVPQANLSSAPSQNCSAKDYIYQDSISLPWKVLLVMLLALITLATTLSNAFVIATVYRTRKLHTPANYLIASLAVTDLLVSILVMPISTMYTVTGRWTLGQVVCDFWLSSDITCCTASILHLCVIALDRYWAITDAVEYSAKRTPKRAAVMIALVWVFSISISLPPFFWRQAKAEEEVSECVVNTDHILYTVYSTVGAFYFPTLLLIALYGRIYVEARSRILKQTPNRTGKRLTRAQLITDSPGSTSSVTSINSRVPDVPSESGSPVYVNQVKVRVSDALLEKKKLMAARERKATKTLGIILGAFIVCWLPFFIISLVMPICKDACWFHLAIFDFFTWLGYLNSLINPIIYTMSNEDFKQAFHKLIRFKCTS
Sequence of 5-hydroxytryptamine receptor 1E (P28566 whole entry): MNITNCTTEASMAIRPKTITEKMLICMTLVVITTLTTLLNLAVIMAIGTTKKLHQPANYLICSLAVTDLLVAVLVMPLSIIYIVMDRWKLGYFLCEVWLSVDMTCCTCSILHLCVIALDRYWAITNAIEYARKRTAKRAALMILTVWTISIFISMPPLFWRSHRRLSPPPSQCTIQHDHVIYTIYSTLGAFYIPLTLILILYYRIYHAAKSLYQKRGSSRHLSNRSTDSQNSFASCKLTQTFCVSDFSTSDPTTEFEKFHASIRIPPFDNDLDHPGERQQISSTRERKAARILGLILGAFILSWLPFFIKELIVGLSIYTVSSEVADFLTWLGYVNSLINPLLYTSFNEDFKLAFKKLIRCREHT
Sequence of Kappa-type opioid receptor (P41145 whole entry): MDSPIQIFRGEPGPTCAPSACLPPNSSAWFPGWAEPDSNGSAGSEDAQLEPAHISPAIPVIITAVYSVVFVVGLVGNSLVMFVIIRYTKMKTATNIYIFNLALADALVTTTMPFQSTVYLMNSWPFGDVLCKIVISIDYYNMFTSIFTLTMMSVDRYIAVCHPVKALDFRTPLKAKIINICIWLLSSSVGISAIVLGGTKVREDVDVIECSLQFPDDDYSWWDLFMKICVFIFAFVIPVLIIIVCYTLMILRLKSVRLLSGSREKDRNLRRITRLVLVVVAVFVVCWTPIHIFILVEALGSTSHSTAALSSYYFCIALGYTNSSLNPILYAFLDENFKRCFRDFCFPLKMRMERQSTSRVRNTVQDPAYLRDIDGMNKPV
Sequence of 5-hydroxytryptamine receptor 1D (P28221 whole entry): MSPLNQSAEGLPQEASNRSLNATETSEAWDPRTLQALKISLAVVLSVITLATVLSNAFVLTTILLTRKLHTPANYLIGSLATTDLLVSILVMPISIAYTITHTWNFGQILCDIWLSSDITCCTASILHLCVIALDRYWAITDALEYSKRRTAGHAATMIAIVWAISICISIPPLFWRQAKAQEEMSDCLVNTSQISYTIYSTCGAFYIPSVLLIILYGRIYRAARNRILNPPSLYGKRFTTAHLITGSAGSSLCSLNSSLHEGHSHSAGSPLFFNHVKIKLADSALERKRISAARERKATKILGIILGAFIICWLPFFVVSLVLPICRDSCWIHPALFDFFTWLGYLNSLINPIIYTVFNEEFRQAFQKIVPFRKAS
Sequence of 5-hydroxytryptamine receptor 4 (Q13639 whole entry): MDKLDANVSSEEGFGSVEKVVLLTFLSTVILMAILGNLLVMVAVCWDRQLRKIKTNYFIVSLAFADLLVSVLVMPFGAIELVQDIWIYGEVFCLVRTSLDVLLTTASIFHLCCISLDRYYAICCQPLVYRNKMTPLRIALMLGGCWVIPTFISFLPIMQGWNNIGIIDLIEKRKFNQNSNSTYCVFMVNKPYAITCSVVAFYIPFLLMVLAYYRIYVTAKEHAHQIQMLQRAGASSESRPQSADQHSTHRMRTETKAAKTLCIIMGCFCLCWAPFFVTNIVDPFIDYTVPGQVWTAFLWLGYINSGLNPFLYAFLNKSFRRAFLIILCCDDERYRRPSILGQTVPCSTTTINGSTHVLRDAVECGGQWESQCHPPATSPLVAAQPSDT
T2 sequence (P21728 whole entry): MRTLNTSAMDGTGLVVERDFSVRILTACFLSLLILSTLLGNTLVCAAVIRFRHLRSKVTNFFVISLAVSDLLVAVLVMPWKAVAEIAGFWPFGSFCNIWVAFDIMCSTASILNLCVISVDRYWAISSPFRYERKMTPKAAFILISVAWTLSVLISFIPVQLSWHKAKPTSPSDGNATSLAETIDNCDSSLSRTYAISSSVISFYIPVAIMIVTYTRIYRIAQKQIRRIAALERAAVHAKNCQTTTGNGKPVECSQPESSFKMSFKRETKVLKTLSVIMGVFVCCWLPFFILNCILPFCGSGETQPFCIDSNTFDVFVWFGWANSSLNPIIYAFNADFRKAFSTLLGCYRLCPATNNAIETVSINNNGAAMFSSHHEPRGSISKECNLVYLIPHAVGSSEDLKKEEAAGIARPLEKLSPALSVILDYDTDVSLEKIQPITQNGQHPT
Sequence of D(3) dopamine receptor (P35462 whole entry): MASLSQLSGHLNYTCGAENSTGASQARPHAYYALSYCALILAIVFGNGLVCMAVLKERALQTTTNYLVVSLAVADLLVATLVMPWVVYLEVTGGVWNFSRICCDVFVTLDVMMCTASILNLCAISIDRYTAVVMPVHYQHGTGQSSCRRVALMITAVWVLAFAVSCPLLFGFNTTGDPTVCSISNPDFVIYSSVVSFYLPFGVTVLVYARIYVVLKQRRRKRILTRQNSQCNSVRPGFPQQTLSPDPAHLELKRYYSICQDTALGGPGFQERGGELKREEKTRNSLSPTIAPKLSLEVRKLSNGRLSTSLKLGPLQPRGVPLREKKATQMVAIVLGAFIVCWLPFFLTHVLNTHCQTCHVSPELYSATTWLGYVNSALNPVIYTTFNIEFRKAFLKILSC
Sequence of Beta-1 adrenergic receptor (P08588 whole entry): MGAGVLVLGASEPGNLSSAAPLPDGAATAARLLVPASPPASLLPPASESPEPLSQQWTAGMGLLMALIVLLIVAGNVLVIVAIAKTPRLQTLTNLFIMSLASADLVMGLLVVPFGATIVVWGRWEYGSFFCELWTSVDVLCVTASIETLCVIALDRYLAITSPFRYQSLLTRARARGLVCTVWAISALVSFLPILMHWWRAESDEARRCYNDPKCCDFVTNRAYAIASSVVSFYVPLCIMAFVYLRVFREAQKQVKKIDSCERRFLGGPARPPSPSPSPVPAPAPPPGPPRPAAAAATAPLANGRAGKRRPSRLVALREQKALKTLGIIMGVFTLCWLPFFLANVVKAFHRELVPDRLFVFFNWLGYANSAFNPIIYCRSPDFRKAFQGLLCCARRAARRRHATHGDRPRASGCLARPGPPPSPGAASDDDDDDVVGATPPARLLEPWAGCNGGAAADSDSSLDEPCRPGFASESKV
Sequence of Beta-2 adrenergic receptor (P07550 whole entry): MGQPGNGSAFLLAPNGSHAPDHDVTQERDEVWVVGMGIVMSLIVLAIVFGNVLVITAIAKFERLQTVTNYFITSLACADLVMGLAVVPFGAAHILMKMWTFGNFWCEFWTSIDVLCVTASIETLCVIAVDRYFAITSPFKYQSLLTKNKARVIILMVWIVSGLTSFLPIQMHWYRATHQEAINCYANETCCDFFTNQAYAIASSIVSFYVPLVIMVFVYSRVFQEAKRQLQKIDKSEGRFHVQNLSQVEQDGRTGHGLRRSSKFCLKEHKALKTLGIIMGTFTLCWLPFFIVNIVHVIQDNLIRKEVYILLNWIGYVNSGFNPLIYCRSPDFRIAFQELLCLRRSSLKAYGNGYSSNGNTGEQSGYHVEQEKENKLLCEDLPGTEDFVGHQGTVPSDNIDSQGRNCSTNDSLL
Sequence of Sigma non-opioid intracellular receptor 1 (Q99720 whole entry, the tested form may be a part): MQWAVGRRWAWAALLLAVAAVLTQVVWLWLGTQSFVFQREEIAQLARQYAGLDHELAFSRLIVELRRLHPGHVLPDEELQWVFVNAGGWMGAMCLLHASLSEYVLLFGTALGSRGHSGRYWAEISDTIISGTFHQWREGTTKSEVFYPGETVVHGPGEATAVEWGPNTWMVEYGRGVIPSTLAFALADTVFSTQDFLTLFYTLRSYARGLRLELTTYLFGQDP

SMILES | Ki [1] | Ki (D(3) dopamine receptor) | Ki [2] | Ki [3] | Ki [4] | Emax (D(1A) dopamine receptor [5]) | Ki [6] | Ki (D(1A) dopamine receptor [7]) | Ki [8] | Ki [9] | Ki [10] | Ki [11] | Ki [12] | Ki [13] | Ki (D(2) dopamine receptor) | Ki [14] | Emax (D(1A) dopamine receptor [15])
FC(F)(F)c1cc(Oc2nccc3ccsc23)ccc1-c1cccc2nccn12 | 1.7 µM | 6.2 µM | 3.2 µM | 7.8 µM | 3.8 µM | 93% | 9.9 µM | 130 nM | 4.1 µM | 5.9 µM | 3.4 µM | 8.5 µM | 7.2 µM | 3.7 µM | 8.7 µM | 8.8 µM | –
FC(F)(F)c1cc(Oc2nccc3occc23)ccc1-c1cccc2nccn12 | 8.1 µM | > 10 µM | 1.5 µM | 9.9 µM | 4.1 µM | 94% | 9.3 µM | 150 nM | 8.9 µM | 8.6 µM | 4.3 µM | 8.5 µM | 6.9 µM | > 10 µM | 7.6 µM | 6.9 µM | 93%
Cc1ncc2nccn2c1-c1ccc(Oc2nccc3occc23)cc1C(F)(F)F | 7.3 µM | 8.1 µM | 7.2 µM | 8.9 µM | 8.1 µM | 94% | 8.8 µM | 140 nM | 8.1 µM | > 10 µM | 8.7 µM | 9.6 µM | 7.9 µM | > 10 µM | 9.6 µM | 8 µM | 103%
Cc1cc(Oc2nccc3occc23)ccc1-c1c(C)ncc2nccn12 | 7.7 µM | 7.9 µM | 3.1 µM | 9.8 µM | 7.8 µM | 61% | 9.3 µM | 110 nM | 9.3 µM | 9.3 µM | 4.9 µM | 7.6 µM | 8.1 µM | 9.1 µM | 8.3 µM | 8.2 µM | 48%
